Assays:
[1] = Binding affinity to human CD4 signal peptide expressed in CHO cells assessed as down-modulation of YFP-fused CD4 expression after 24 hrs by flow cytometric analysis; type: cell-based
Method in brief: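 CHO cells stably expressing human CD4 fused C-terminally to YFP, treated 24 h at 37 °C with 1:5 serial dilutions. Washed, fixed in 1% formaldehyde, flow cytometry with 488 nm excitation and YFP in FL-1. YFP median fluorescence as % of untreated cells after subtracting non-transfected background. IC50 = 50% decrease; mean ± SD, n ≥ 3.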

[2] = test system: MT4; assay: Cytotoxicity against human MT4 cells after 48 hrs by MTS/PES method; type: cell-based; conditions: mt4, 48 h
Method in brief: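 MT-4 cells at 10⁴ per well in DMEM with 10% FBS and 10 mM HEPES, incubated with compounds 48 h at 37 °C. Viability by MTS/PES; CC50 taken as the concentration reducing viability by 50%.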

[3] = test system: Human immunodeficiency virus 1; assay: Antiviral activity against CXCR4 using HIV-1 NL4.3 infected in human MT4 cells assessed as reduction of viral replication preincubated for 15 mins with cells followed by viral infection measured after 4 days by MTS/PES method; type: functional, organism-based; conditions: Human immunodeficiency virus 1, NL4.3, MT4
Method in brief: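 MT-4 T cells at 3.75×10⁵ cells/mL in RPMI 1640 with 10% FBS and 2 mM L-glutamine, exposed to compounds for 15 min, then infected with HIV-1 NL4.3 (30 pg/well) at 37 °C. After 4 days, viability by MTS/PES absorbance at 490 and 700 nm, used to derive IC50 for viral replication. Mean ± SD, n = 2 or 3.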

[4] = test system: CHO; assay: Binding affinity to human CD4 signal peptide expressed in CHO cells assessed as down-modulation of YFP-fused CD4 expression at 50 uM after 24 hrs by flow cytometric analysis; type: cell-based
Method in brief: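 Stably CD4-YFP-expressing CHO cells, 24 h at 37 °C, 50 μM as the highest concentration tested. Washed, fixed in 1% formaldehyde, YFP read by flow cytometry (488 nm, FL-1). Median fluorescence versus untreated cells, background of non-transfected cells subtracted. Given as % CD4 down-modulation at 50 μM.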

| SMILES | IC50 [1] [µM] | pIC50 [1] | CC50 [2] [µM] | IC50 [3] [µM] | Activity [4] [%] |
| --- | --- | --- | --- | --- | --- |
| C=C1CN(S(=O)(=O)c2ccc(C)cc2)CCCN(Cc2ccccc2)CCCN(S(=O)(=O)c2ccc(OC)cc2OC)C1.Cl | 1.35 | 5.87 | > 150 | 7 | – |
| C=C1CN(S(=O)(=O)c2ccc(C)cc2)CCCN(CC2CCCCC2)CCCN(S(=O)(=O)c2ccc(O)cc2)C1 | 1.14 | – | > 150 | – | – |
| C=C1CN(S(=O)(=O)c2ccc(C)cc2)CCCN(Cc2ccccc2)CCCN(S(=O)(=O)N2CCOCC2)C1.Cl | 1.08 | 5.97 | > 150 | 8.99 | – |
| C=C1CN(S(=O)(=O)c2ccc(C)cc2)CCCN(Cc2ccccc2)CCCN(S(=O)(=O)c2ccc(N(C)C)cc2)C1.Cl | 0.17 | 6.77 | > 150 | 0.62 | – |
| C=C1CN(S(=O)(=O)c2ccc(C)cc2)CCCN(Cc2ccccc2)CCCN(S(=O)(=O)c2ccccc2N)C1.Cl | 2.12 | 5.66 | 70.3 | 6.93 | – |
| C=C1CNCCCN(Cc2ccccc2)CCCN(S(=O)(=O)c2ccc(C)cc2)C1 | > 50 | – | > 150 | – | 20 |
| C=C1CN(S(=O)(=O)c2ccc(C)cc2)CCCN(Cc2ccccc2)CCCN(S(=O)(=O)c2ccc(N)cc2)C1.Cl | 2.42 | 5.62 | 63.4 | 7.72 | – |
| C=C1CN(S(=O)(=O)c2ccc(C)cc2)CCCN(CC2CCCCC2)CCCN(S(=O)(=O)c2ccc(OCCCN3C(=O)c4ccccc4C3=O)cc2)C1 | 0.75 | – | 32.2 | – | – |
| C=C1CN(S(=O)(=O)c2ccc(C)cc2)CCCN(Cc2ccccc2)CCCN(S(=O)(=O)c2ccc(F)cc2)C1.Cl | 0.92 | 6.04 | > 150 | 4.66 | – |
| C=C1CN(C(=O)c2ccc([N+](=O)[O-])cc2)CCCN(Cc2ccccc2)CCCN(S(=O)(=O)c2ccc(C)cc2)C1 | > 50 | – | > 150 | > 50 | 39 |
| C=C1CN(S(=O)(=O)c2ccc(C)cc2)CCCN(CC2CCCCC2)CCCN(S(=O)(=O)c2ccc(N3CCOCC3)cc2)C1 | 0.13 | – | > 150 | 0.36 | – |
| C=C1CN(S(=O)(=O)c2ccc(C)cc2)CCCN(Cc2ccccc2)CCCN(S(=O)(=O)c2ccn(C)c2)C1.Cl | 3.17 | 5.5 | > 150 | > 50 | – |
| C=C1CN(S(=O)(=O)c2ccc(C)cc2)CCCN(Cc2ccccc2)CCCN(S(=O)(=O)c2ccc3ccccc3c2)C1.Cl | 0.55 | 6.26 | > 150 | 1.35 | – |
| C=C1CN(S(=O)(=O)c2ccc(C)cc2)CCCN(CC2CCCCC2)CCCN(S(=O)(=O)c2ccc(N)cc2)C1 | 1 | – | 10.6 | > 10 | – |
| C=C1CN(S(=O)(=O)c2ccc(C)cc2)CCCN(Cc2ccccc2)CCCN(S(=O)(=O)c2ccc3c(c2)OCO3)C1.Cl | 1.06 | 5.97 | > 150 | 14.2 | – |
| C=C1CN(S(=O)(=O)c2ccc(C)cc2)CCCN(Cc2ccccc2)CCCN(S(=O)(=O)c2ccccc2[N+](=O)[O-])C1.Cl | 0.7 | 6.15 | > 150 | 27.7 | – |
| C=C1CN(S(=O)(=O)c2ccc(C)cc2)CCCN(Cc2ccccc2)CCCN(S(=O)(=O)c2ccc(OC(F)(F)F)cc2)C1.Cl | 1.2 | 5.92 | > 150 | 3.26 | – |
| C=C1CN(C(=O)c2ccc(C)cc2)CCCN(Cc2ccccc2)CCCN(S(=O)(=O)c2ccc(C)cc2)C1 | 3.78 | – | 19.9 | 3.95 | – |
| C=C1CN(S(=O)(=O)c2ccc(C)cc2)CCCN(CC2CCCCC2)CCCN(S(=O)(=O)c2ccc(OCCCC)cc2)C1 | 1.1 | – | 13.2 | 1.95 | – |
| C=C1CN(S(=O)(=O)c2ccc(C)cc2)CCCN(Cc2ccccc2)CCCN(S(=O)(=O)c2cccc([N+](=O)[O-])c2)C1.Cl | 2.02 | 5.69 | > 150 | > 50 | – |

| SMILES | IC50 [1] [µM] | pIC50 [1] | CC50 [2] [µM] | IC50 [3] [µM] | Activity [4] [%] |
| --- | --- | --- | --- | --- | --- |
| C=C1CN(S(=O)(=O)c2ccc(C)cc2)CCCN(Cc2ccccc2)CCCN(S(=O)(=O)c2ccc(OC)c(OC)c2)C1.Cl | 0.31 | 6.51 | > 150 | 0.86 | – |
| C=C1CN(S(=O)(=O)c2ccc(C)cc2)CCCN(Cc2ccccc2)CCCN(S(=O)(=O)c2ccc(OC)cc2)C1.Cl | 0.29 | 6.54 | > 150 | 0.55 | – |
| C=C1CN(C(=O)c2ccc(N)cc2)CCCN(Cc2ccccc2)CCCN(S(=O)(=O)c2ccc(C)cc2)C1 | > 50 | – | 13.7 | > 10 | – |
| C=C1CN(C(=O)c2ccc(OC)cc2)CCCN(Cc2ccccc2)CCCN(S(=O)(=O)c2ccc(C)cc2)C1 | 4.22 | – | 23.6 | 3.86 | – |
| C=C1CN(S(=O)(=O)c2ccc(C)cc2)CCCN(Cc2ccccc2)CCCN(S(=O)(=O)c2ccc(OC(=S)N(C)C)cc2)C1.Cl | 6.28 | 5.2 | 106 | > 50 | – |
| C=C1CN(S(=O)(=O)c2ccc(C)cc2)CCCN(Cc2ccccc2)CCCN(S(=O)(=O)c2ccc([N+](=O)[O-])cc2)C1.Cl | 5.25 | 5.28 | > 150 | 35.9 | – |
| C=C1CN(S(=O)(=O)c2ccc(C)cc2)CCCN(CC2CCCCC2)CCCN(S(=O)(=O)c2ccc(OCCCN)cc2)C1 | > 50 | – | 11.6 | – | – |
| C=C1CN(S(=O)(=O)c2ccc(C)cc2)CCCN(Cc2ccccc2)CCCN(S(=O)(=O)c2cccc(N)c2)C1.Cl | 1.02 | 5.99 | > 150 | 6.22 | – |
| C=C1CN(S(=O)(=O)c2ccc(C)cc2)CCCN(Cc2ccccc2)CCCN(S(=O)(=O)c2ccc(SC)cc2)C1.Cl | 0.23 | 6.64 | > 150 | 1.44 | – |
| C=C1CN(S(=O)(=O)c2ccc(C)cc2)CCCN(Cc2ccccc2)CCCN(S(=O)(=O)N(C)C)C1 | 1.58 | – | > 150 | 12.8 | – |
| C=C1CN(S(=O)(=O)c2ccc(C)cc2)CCCN(Cc2ccccc2)CCCN(S(=O)(=O)c2ccc(C)cc2)C1 | – | 6.4 | – | – | – |
| C=C1CN(S(=O)(=O)c2ccc(C)cc2)CCCN(CC2CCCCC2)CCCN(S(=O)(=O)c2ccc(OCC)cc2)C1 | 0.19 | – | 19.6 | 0.62 | – |
| C=C1CN(C(=O)c2ccccc2)CCCN(Cc2ccccc2)CCCN(S(=O)(=O)c2ccc(C)cc2)C1 | 7.32 | – | 15.8 | > 10 | – |
| C=C1CN(S(=O)(=O)c2ccc(C)cc2)CCCN(CC2CCCCC2)CCCN(S(=O)(=O)c2ccc(N(C)C)cc2)C1 | 0.063 | – | 44 | 0.18 | – |
| C=C1CN(S(=O)(=O)c2ccccc2)CCCN(Cc2ccccc2)CCCN(S(=O)(=O)c2ccc(C)cc2)C1.Cl | 1.46 | 5.84 | > 150 | > 50 | – |
| C=C1CN(S(=O)(=O)c2ccc(C)cc2)CCCN(Cc2ccccc2)CCCN(S(=O)(=O)c2cccc(N(C)C)c2)C1.Cl | 0.79 | 6.1 | > 150 | > 50 | – |
| C=C1CN(S(=O)(=O)c2ccc(C)cc2)CCCN(Cc2ccccc2)CCCN(S(=O)(=O)c2ccc(O)cc2)C1.Cl | 3.58 | 5.45 | 13.6 | 2.84 | – |
| C=C1CN(S(=O)(=O)c2ccc(C)cc2)CCCN(CC2CCCCC2)CCCN(S(=O)(=O)c2ccc(OC)cc2)C1 | 0.15 | – | 99 | 0.49 | – |
| C=C1CN(S(=O)(=O)c2ccc(C)cc2)CCCN(CC2CCCCC2)CCCN(S(=O)(=O)c2ccc(-n3cccc3)cc2)C1 | 0.18 | – | 48 | 1.25 | – |
| C#CCOc1ccc(S(=O)(=O)N2CCCN(Cc3ccccc3)CCCN(S(=O)(=O)c3ccc(C)cc3)CC(=C)C2)cc1.Cl | 0.46 | 6.34 | > 150 | 0.55 | – |

— ChEMBL document CHEMBL3792300, “Tuning Side Arm Electronics in Unsymmetrical Cyclotriazadisulfonamide (CADA) Endoplasmic Reticulum (ER) Translocation Inhibitors to Improve their Human Cluster of Differentiation 4 (CD4) Receptor Down-Modulating Potencies” (J Med Chem, 2016)
